Type in all cases: functional, cell-based
Experiment [1] relates to L1210. Nature of the experiment: Growth inhibition in L1210 mouse Leukemia cells for a treatment time of 48 hr. The following applies: L1210, 48 h. Summed up:
(§1)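 L1210 cells in exponential growth, 3–6 × 10^4/mL in Fischer's medium with 10% horse serum, 1% glutamine, 1% antibiotic–antimycotic. Drug added from ethanol dilutions (50 μL per 10 mL), exposure 2, 8, 24 or 48 h. Cells then spun down, resuspended in drug-free medium, counted 48 h after treatment start. IC50 read from percent-of-control count versus concentration plots.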

In experiment [2] the test system is L1210. Nature of the experiment: Growth inhibition in L1210 mouse Leukemia cells for a treatment time of 2 hr. The following applies: L1210, 2 h. Summed up:
as §1

Experiment [3] deals with L1210. Nature of the experiment: Growth inhibition in L1210 mouse Leukemia cells for a treatment time of 8 hr. Particulars: L1210, 8 h. In a few lines:
as §1

Experiment [4] has as its system L1210. Put plainly: Growth inhibition in L1210 mouse Leukemia cells for a treatment time of 24 hr. The following applies: L1210, 24 h. Summed up: as §1

Usually IC50 stands for the concentration that gives 50% inhibition. Low values mean greater potency, high ones weaker potency.

Take `CN(CCBr)P(=O)(NCC1OC(n2cc(F)c(=O)[nH]c2=O)CC1O)OCc1ccc([N+](=O)[O-])o1` (stereo not given): the IC50 is 34 nM in experiment [1], 1100 nM in experiment [2], 504 nM in experiment [3] and 108 nM in experiment [4].
Compound `O=c1[nH]cc(F)c(=O)[nH]1` [FLUOROURACIL] came in with an IC50 in experiment [1] of 125 nM.

These data come from ChEMBL document CHEMBL1133513, “Synthesis and biological activity of novel 5-fluoro-2'-deoxyuridine phosphoramidate prodrugs” (J Med Chem, 2000).
